# Changes are numbered by the printed parent chain.
# Columns and labels:
# Conditions in all cases: stereoisomer not certain
# [1] = target: T1, UniProt L7MU75
# T1 sequence (whole entry): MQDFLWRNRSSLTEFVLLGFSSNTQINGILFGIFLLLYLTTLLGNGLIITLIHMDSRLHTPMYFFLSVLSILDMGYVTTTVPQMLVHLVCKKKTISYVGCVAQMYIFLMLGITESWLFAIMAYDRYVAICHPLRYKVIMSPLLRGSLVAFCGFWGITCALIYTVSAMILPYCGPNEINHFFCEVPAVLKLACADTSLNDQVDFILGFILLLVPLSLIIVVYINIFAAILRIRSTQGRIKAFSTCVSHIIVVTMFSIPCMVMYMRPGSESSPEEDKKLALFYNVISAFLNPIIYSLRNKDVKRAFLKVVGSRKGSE
# Method in brief: (§1)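 Transient luciferase assays in mammalian cell lines were common, though methods varied by source. The values come from published papers and their supplementary material, with extra details from the original authors when needed. Responsive refers to a measured signal the original authors judged statistically different from baseline, and non-responsive (inactive) to the remainder.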
# [2] = target: T2, UniProt L7N210
# T2 sequence (whole entry): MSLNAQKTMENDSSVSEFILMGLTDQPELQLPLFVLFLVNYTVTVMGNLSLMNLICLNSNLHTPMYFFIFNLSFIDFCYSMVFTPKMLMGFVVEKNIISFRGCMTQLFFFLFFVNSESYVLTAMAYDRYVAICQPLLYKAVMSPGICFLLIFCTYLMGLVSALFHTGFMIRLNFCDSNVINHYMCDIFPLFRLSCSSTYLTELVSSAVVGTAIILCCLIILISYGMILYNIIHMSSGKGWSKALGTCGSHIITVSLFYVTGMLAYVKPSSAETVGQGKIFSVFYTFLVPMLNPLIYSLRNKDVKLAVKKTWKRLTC
# Method in brief: as §1
# [3] = target: T3, UniProt Q3KPB0
# T3 sequence (whole entry): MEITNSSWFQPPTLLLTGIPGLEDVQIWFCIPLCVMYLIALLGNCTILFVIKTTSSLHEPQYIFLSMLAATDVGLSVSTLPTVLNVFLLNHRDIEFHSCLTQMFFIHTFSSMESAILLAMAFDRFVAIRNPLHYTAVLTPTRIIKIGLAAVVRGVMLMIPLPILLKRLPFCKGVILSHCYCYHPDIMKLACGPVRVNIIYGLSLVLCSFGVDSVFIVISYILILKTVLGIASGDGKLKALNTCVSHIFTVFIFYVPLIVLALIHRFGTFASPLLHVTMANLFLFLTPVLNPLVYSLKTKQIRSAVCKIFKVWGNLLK
# Method in brief: as §1
# [4] = target: T4, UniProt Q3U0P3
# T4 sequence (whole entry): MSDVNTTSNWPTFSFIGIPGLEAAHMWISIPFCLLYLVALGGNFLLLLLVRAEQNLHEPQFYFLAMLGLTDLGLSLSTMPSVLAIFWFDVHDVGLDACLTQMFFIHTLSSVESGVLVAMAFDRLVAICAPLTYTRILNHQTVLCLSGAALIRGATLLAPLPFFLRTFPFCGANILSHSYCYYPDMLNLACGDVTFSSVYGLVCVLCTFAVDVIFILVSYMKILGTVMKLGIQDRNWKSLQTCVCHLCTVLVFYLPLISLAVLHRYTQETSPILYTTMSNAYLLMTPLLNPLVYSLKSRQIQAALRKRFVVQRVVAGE
# Method in brief: as §1
# [5] = target: T5, UniProt Q7TQU8
# T5 sequence (whole entry): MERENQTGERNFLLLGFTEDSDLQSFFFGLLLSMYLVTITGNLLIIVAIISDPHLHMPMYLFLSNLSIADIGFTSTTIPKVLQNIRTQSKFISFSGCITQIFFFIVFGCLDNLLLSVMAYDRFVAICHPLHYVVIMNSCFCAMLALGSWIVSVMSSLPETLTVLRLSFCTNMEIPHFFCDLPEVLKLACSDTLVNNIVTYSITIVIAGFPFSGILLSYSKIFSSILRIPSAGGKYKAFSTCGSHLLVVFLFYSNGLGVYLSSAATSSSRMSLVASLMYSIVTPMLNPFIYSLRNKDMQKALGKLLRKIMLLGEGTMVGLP
# Method in brief: as §1
# [6] = target: T6, UniProt Q7TQV4
# T6 sequence (whole entry): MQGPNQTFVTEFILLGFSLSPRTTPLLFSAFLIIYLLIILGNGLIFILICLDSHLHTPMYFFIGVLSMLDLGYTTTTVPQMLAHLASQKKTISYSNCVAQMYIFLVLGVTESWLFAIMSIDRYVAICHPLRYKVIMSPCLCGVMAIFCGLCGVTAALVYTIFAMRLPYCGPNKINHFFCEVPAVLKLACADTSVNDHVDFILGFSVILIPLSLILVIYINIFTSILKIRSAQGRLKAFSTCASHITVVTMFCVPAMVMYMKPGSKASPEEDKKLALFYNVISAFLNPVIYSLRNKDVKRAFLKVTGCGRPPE
# Method in brief: as §1
# [7] = target: T7, UniProt Q7TR71
# T7 sequence (whole entry): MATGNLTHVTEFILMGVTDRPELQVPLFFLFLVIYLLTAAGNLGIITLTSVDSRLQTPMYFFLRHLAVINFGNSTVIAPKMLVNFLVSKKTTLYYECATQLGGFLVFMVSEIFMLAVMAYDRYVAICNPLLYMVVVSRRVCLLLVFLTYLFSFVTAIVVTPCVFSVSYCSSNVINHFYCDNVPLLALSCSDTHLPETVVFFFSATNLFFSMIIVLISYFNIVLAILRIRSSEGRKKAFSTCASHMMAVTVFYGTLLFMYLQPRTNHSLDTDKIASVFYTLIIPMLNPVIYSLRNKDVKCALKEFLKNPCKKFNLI
# Method in brief: as §1
# [8] = target: T8, UniProt Q7TR79
# T8 sequence (whole entry): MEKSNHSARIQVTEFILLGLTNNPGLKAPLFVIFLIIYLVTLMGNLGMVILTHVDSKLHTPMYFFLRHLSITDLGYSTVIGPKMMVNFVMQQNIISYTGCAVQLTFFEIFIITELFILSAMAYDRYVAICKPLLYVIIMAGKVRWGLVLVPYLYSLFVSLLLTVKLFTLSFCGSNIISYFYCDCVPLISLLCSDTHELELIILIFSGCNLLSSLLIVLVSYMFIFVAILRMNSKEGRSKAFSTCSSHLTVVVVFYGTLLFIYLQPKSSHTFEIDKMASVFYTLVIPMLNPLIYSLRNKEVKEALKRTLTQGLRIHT
# Method in brief: as §1
# [9] = target: T9, UniProt Q7TRA3
# T9 sequence (whole entry): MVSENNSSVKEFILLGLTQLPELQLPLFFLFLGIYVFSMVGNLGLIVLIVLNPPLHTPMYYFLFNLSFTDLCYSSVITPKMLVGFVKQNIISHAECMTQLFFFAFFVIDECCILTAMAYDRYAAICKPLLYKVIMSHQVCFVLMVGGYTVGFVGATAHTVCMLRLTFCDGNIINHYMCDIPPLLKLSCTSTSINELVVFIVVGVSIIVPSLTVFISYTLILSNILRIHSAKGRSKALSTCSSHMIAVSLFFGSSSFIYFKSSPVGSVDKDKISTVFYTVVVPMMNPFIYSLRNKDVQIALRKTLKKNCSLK
# Method in brief: as §1
# [10] = target: T10, UniProt Q7TRE4
# T10 sequence (whole entry): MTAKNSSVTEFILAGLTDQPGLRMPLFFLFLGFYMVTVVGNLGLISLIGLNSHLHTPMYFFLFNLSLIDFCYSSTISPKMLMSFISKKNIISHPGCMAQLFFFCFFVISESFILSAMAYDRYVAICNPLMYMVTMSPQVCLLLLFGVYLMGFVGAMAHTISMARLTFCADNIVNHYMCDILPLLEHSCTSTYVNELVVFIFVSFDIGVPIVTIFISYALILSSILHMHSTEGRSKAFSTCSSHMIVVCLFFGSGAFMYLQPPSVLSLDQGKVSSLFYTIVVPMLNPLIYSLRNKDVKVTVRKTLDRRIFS
# Method in brief: as §1
# [11] = target: UniProt L7N1Y8
# Chain of UniProt L7N1Y8 (L7N1Y8 as listed by the source): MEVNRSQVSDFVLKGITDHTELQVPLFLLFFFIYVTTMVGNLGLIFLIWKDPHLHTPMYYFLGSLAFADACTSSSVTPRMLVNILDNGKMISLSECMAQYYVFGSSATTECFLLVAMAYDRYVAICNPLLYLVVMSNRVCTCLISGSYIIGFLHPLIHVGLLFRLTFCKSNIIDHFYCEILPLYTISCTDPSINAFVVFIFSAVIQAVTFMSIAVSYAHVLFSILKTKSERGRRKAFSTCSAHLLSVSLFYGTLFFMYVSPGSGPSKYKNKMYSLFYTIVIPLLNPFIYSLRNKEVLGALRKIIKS
# Method in brief: as §1
# [12] = target: UniProt Q7TR75
# Chain of UniProt Q7TR75 (Q7TR75 as listed by the source): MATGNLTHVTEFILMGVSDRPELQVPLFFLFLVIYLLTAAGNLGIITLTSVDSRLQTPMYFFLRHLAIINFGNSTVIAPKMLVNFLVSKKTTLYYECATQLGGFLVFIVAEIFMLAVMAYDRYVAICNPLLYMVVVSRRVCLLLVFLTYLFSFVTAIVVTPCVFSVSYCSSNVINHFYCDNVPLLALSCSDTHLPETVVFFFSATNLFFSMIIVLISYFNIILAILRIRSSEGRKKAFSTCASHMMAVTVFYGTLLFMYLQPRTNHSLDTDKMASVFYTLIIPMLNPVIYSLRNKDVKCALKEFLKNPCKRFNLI
# Method in brief: as §1
# [13] = target: T11, UniProt Q7TRA1
# T11 sequence (whole entry): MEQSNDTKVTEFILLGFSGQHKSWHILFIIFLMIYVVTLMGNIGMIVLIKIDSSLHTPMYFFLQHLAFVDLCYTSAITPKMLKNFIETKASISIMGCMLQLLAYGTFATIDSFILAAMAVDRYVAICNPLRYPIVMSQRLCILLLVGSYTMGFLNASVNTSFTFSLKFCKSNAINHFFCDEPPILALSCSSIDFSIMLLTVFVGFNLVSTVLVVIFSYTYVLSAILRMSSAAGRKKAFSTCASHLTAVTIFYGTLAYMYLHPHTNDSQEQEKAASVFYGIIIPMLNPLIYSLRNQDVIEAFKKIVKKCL
# Method in brief: as §1
# [14] = target: T12, UniProt Q7TRA2
# T12 sequence (whole entry): T11 sequence (whole entry) with S18A, I86T, I94F, M95I, S112C, V208L, T219I, V221I, V305A
# Method in brief: as §1
# [15] = target: UniProt Q7TRB8
# Chain of UniProt Q7TRB8 (Q7TRB8 as listed by the source): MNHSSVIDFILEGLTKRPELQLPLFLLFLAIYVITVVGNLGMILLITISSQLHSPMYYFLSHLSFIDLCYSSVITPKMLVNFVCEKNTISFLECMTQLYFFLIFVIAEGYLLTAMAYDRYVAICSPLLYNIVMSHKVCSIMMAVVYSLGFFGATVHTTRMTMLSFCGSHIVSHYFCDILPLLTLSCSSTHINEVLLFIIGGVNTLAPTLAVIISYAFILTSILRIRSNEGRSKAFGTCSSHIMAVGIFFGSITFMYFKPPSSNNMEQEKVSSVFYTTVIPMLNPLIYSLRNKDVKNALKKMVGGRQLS
# Method in brief: as §1
# [16] = target: T13, UniProt L7N0P5
# T13 sequence (whole entry): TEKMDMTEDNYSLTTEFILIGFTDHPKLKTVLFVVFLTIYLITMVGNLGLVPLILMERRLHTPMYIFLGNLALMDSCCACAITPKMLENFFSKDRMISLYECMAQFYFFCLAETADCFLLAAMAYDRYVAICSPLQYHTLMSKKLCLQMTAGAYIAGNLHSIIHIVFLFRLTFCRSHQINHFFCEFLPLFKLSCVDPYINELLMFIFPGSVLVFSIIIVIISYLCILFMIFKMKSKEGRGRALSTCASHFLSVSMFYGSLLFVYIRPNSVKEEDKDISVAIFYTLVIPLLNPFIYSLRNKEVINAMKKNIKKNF
# Method in brief: as §1
# 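Also: active if original authors judged signal statistically different from baseline.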
smiles,measurement,setting,value
CC(C)=CCCC(C)CC=O (stereo not given),odorant receptor agonist call,[1],inactive
CCCCOC(=O)CCC,odorant receptor agonist call,[1],inactive
CCC(=O)O,odorant receptor agonist call,[1],inactive
same,odorant receptor agonist call,[2],inactive
same,odorant receptor agonist call,[3],inactive
same,odorant receptor agonist call,[4],inactive
same,odorant receptor agonist call,[5],inactive
same,odorant receptor agonist call,[6],inactive
same,odorant receptor agonist call,[7],inactive
same,odorant receptor agonist call,[8],inactive
same,odorant receptor agonist call,[9],inactive
same,odorant receptor agonist call,[10],inactive
O=c1ccc2ccccc2o1,odorant receptor agonist call,[1],active
same,odorant receptor agonist call,[11],active
same,odorant receptor agonist call,[2],active
same,odorant receptor agonist call,[6],active
same,odorant receptor agonist call,[7],active
same,odorant receptor agonist call,[12],active
same,odorant receptor agonist call,[13],inactive
same,odorant receptor agonist call,[14],inactive
same,odorant receptor agonist call,[9],active
same,odorant receptor agonist call,[15],active
same,odorant receptor agonist call,[10],active
CC12CCC(CC1=O)C2(C)C (stereo not given),odorant receptor agonist call,[1],inactive
same,odorant receptor agonist call,[2],inactive
same,odorant receptor agonist call,[3],inactive
same,odorant receptor agonist call,[4],inactive
same,odorant receptor agonist call,[5],inactive
same,odorant receptor agonist call,[6],inactive
same,odorant receptor agonist call,[7],active
same,odorant receptor agonist call,[8],inactive
same,odorant receptor agonist call,[9],inactive
same,odorant receptor agonist call,[10],inactive
Cc1nccnc1C,odorant receptor agonist call,[1],inactive
same,odorant receptor agonist call,[16],active
CC(O)c1ccccc1 (stereo not given),odorant receptor agonist call,[1],inactive
C=C(C)C1CCC(C)C(=O)C1 (stereo not given),odorant receptor agonist call,[1],inactive
same,odorant receptor agonist call,[2],inactive
same,odorant receptor agonist call,[3],inactive
same,odorant receptor agonist call,[4],inactive
same,odorant receptor agonist call,[5],inactive
same,odorant receptor agonist call,[6],inactive
same,odorant receptor agonist call,[7],inactive
same,odorant receptor agonist call,[8],inactive
same,odorant receptor agonist call,[9],inactive
same,odorant receptor agonist call,[10],inactive
CCC(=O)OC(C)(C)C,odorant receptor agonist call,[1],inactive
CCCC(=O)OC,odorant receptor agonist call,[1],inactive
CC(C)=CC1CC(C)CCO1 (stereo not given),odorant receptor agonist call,[1],inactive
CCCOC(=O)CCC,odorant receptor agonist call,[1],inactive
CCCCOC,odorant receptor agonist call,[1],inactive
CC(C)CN,odorant receptor agonist call,[1],inactive
C=CCCCCCC,odorant receptor agonist call,[1],inactive
CCC(C)c1nccnc1OC (stereo not given),odorant receptor agonist call,[1],inactive
same,odorant receptor agonist call,[16],active
same,odorant receptor agonist call,[2],inactive
same,odorant receptor agonist call,[3],inactive
same,odorant receptor agonist call,[4],inactive
same,odorant receptor agonist call,[5],inactive
same,odorant receptor agonist call,[8],inactive
